Series [1] concerns Candida tropicalis. Briefly: Antifungal activity against Candida tropicalis ATCC 1369 assessed as inhibition of microbial growth by NCCLS protocol based method. It counts as functional. The method, boiled down: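 Broth MIC50 determined following NCCLS guidelines in Sabouraud medium, with fungal suspension in 24-well format. Compound tested at 0.0625, 0.125, 0.5, 1, 2, 4, 8 and 16 μg/mL. Plates cultured statically at 35 °C. MIC50 is the lowest concentration giving 50% growth inhibition. Naftifine and fluconazole served as positive controls.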

Series [2] relates to Candida albicans. Briefly: Antifungal activity against fluconazole-resistant Candida albicans 17# assessed as inhibition of microbial growth by NCCLS protocol based method. It counts as functional.
The test system of series [3] is Candida albicans. Briefly: Antifungal activity against fluconazole-resistant Candida albicans 901 assessed as inhibition of microbial growth by NCCLS protocol based method. It counts as functional.
Series [4] relates to Candida albicans. Briefly: Antifungal activity against Candida albicans ATCC SC5314 assessed as induction of cell fracture at 10 nM/mL by polarizing microscopy. It counts as functional, organism-based. Conditions: dose 10.0 nmol/ml. The method, boiled down: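 C. albicans ATCC SC5314 observed by polarizing microscopy over treatment time. Untreated, fluconazole- and naftifine-treated control groups were included. Cell density, dividing cells and cell fracture were assessed, with cell counts taken per field.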

The test system of series [5] is Candida albicans SC5314. Briefly: Inhibition of SE/CYP51 in Candida albicans ATCC SC5314 assessed as ergosterol level at 4 ug/ml incubated for 48 hrs by LC/MS analysis (reference value: 95.1 %). Set-up: scale not given: the % may be the effect or the level left. Conditions: dose 4.0 µg/ml. A digest of the protocol:
(§1)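 C. albicans SC5314 cells exposed to compound at 0.125, 0.5 or 4 μg/mL for 48 h, alongside untreated, fluconazole and naftifine controls. Sterols (ergosterol, squalene, lanosterol, eburicol, unknown) analysed by LC-MS. Each component expressed as percentage of total sterols from peak area ratios.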

Series [6] has as its system Candida albicans SC5314. As to the kind of experiment: Inhibition of SE/CYP51 in Candida albicans ATCC SC5314 assessed as lanosterol level at 0.125 ug/ml incubated for 48 hrs by LC/MS analysis. The note with it: dose 0.125 µg/ml. Set-up: scale not given: the % may be the effect or the level left. A digest of the protocol: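 C. albicans ATCC SC5314 cells exposed to drug at 0.125, 0.5 or 4 μg/mL for 48 h, alongside an untreated control. Sterols were extracted and analysed by LC-MS. Ergosterol, squalene, lanosterol, eburicol and unknown sterols are each given as % of total sterols, calculated from the peak area ratio of each component.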

The test system of series [7] is Candida albicans SC5314. Briefly: Inhibition of SE/CYP51 in Candida albicans ATCC SC5314 assessed as lanosterol level at 0.5 ug/ml incubated for 48 hrs by LC/MS analysis. Set-up: scale not given: the % may be the effect or the level left. The note with it: dose 0.5 µg/ml. A digest of the protocol:
as §1

The subject of series [8] is Candida albicans SC5314. As to the kind of experiment: Inhibition of SE/CYP51 in Candida albicans ATCC SC5314 assessed as lanosterol level at 4 ug/ml incubated for 48 hrs by LC/MS analysis. Conditions: dose 4.0 µg/ml. Set-up: scale not given: the % may be the effect or the level left. A digest of the protocol:
as §1

Series [9] relates to Candida albicans SC5314. As to the kind of experiment: Inhibition of SE/CYP51 in Candida albicans ATCC SC5314 assessed as eburicol level at […] ug/ml incubated for 48 hrs by LC/MS analysis (reference value: 1.4 %). Set-up: scale not given: the % may be the effect or the level left. The note with it: dose 0.125 µg/ml.
Series [10] concerns Candida albicans SC5314. Briefly: Inhibition of SE/CYP51 in Candida albicans ATCC SC5314 assessed as unknown sterol level at 4 ug/ml incubated for 48 hrs by LC/MS analysis (reference value: 3.5 %). Set-up: scale not given: the % may be the effect or the level left. The note with it: dose 4.0 µg/ml. The method, boiled down:
as §1

Series [11] is described as follows: Stability in human plasma assessed as compound remaining incubated for 60 mins. It counts as ADME, cell-free. Conditions: read-out: Stabilty. A digest of the protocol:
(§2)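 Compound incubated in human plasma. Percent remaining measured at 60 and 120 min.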

The nature of series [12]: Stability in human plasma assessed as compound remaining incubated for 120 mins. It counts as ADME, cell-free. The note with it: read-out: Stabilty. The method, boiled down: as §2
A short description of series [13]: Toxicity in mouse infected with Candida albicans SC5314 assessed as change in heart morphology administered via abdomen for 7 days by H and E staining based histological analysis. The note with it: in vivo, ip, 168 h, time 7 day. A digest of the protocol:
(§3)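 Mice infected with C. albicans SC5314 by subcutaneous abdominal injection, then randomized into saline, and two compound-treated groups. Treatment given by abdominal injection for 7 days, with body weight monitored. Heart, liver, spleen, lung, kidney and infected abdominal tissue harvested for H&E histology.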

Series [14] in a line: Toxicity in mouse infected with Candida albicans SC5314 assessed as change in kidney morphology administered via abdomen for 7 days by H and E staining based histological analysis. Conditions: in vivo, ip, 168 h, time 7 day. A digest of the protocol:
as §3

A short description of series [15]: Hepatotoxicity in mouse infected with Candida albicans SC5314 assessed as effect on aspartate aminotransferase level in plasma administered via abdomen for 7 days (reference value: 104.7 +/- 5.2 IU/L). It counts as toxicity. Conditions: ip, 168 h, time 7 day.
Series [16] addresses Lanosterol 14-alpha demethylase (Candida albicans (strain SC5314 / ATCC MYA-2876) (Yeast), UniProt P10613). As to the kind of experiment: Inhibition of Candida albicans ATCC SC5314 CYP51 incubated for 30 mins by HPLC method.
The subject of series [17] is Candida albicans. As to the kind of experiment: Antifungal activity against Candida albicans ATCC SC5314 assessed as disappearance of fungal cell boundaries at 4 ug/ml incubated for 72 hrs by TEM analysis. Conditions: dose 4.0 µg/ml. It counts as functional, organism-based. The method, boiled down: (§4)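 C. albicans SC5314 suspension prepared per NCCLS protocol, exposed to compound at 4 μg/mL and incubated at 35 °C. Sampled at 72 h and 144 h, with a 0 h reference. Samples fixed at 4 °C in 3% glutaraldehyde, washed in PBS, stained with uranium/osmium for 30 min, and imaged by transmission electron microscopy.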

For series [18], the system named is Candida albicans. As to the kind of experiment: Antifungal activity against Candida albicans ATCC SC5314 assessed as irregular cell structure at 4 ug/ml incubated for 72 hrs by TEM analysis. It counts as functional, organism-based. Conditions: dose 4.0 µg/ml. A digest of the protocol:
as §4

Series [19] has as its system Candida albicans. As to the kind of experiment: Antifungal activity against Candida albicans ATCC SC5314 assessed as edema cavitation at 4 ug/ml incubated for 72 hrs by TEM analysis. The note with it: dose 4.0 µg/ml. It counts as functional, organism-based. A digest of the protocol:
as §4

The test system of series [20] is Candida albicans. As to the kind of experiment: Antifungal activity against Candida albicans ATCC SC5314 assessed as appearance of disordered ridge arrangement in cytoplasm at 4 ug/ml incubated for 72 hrs by TEM analysis. It counts as functional, organism-based. Conditions: dose 4.0 µg/ml. A digest of the protocol: as §4
For series [21], the system named is Candida albicans. Briefly: Antifungal activity against Candida albicans ATCC SC5314 assessed as exfoliation of rough ER particles at 4 ug/ml incubated for 72 hrs by TEM analysis. It counts as functional, organism-based. The note with it: dose 4.0 µg/ml. A digest of the protocol:
as §4

The subject of series [22] is Candida albicans. As to the kind of experiment: Antifungal activity against Candida albicans ATCC SC5314 assessed as cracked fungal cells at 4 ug/ml incubated for 144 hrs by TEM analysis. It counts as functional, organism-based. The note with it: dose 4.0 µg/ml. The method, boiled down: as §4

2 compounds from ChEMBL document CHEMBL4732095, “Novel naphthylamide derivatives as dual-target antifungal inhibitors: Design, synthesis and biological evaluation” (Eur J Med Chem, 2021) can be followed below.

Active and inactive are the calls of the source. The rule behind the calls is not given here.

Sequence of Lanosterol 14-alpha demethylase (P10613 whole entry): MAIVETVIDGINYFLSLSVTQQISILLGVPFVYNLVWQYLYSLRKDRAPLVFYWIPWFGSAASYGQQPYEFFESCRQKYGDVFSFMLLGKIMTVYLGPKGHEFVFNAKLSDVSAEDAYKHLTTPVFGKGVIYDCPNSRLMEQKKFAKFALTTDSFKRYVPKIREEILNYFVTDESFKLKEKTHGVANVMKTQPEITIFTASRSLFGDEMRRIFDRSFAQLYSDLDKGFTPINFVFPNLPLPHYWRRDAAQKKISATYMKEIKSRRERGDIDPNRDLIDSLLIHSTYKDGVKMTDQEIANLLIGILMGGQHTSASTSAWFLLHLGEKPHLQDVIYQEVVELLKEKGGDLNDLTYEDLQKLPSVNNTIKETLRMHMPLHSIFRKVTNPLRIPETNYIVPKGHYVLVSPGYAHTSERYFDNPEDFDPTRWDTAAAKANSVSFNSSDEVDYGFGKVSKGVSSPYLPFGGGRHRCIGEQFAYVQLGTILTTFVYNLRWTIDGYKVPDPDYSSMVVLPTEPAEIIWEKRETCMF

As to `O=C(NC(Cn1ccnc1)C(=O)NCc1ccncc1)c1ccc2ccccc2c1` (stereo not drawn), the MIC50 (as a rule, the lowest concentration that inhibits either 50% of growth or 50% of the strains tested, depending on the study) in series [1] was found to be 0.25 µg/mL; in series [2], 4 µg/mL; in series [3] it was 4 µg/mL. Also, in series [4], the result was Active. The Activity was found to be 13.2% in series [5]; 3.8% in [6]; 7.2% in [7]; 10.9% in [8]; 13.6% in series [9]; 6.1% in [10]. In addition, the figures for the Activity result in series [13], in series [14] and in series [15] were “Non-Toxic”, “Non-Toxic” and 108.6 IU/L, respectively. The remaining at 1 h in series [11] was found to be 94.5%. The remaining at 2 h in [12] was 91.6%. In addition, it took 1150 nM to reach half-maximal inhibition in series [16] (IC50).
As to `CC(NC(=O)c1cccc2ccccc12)C(=O)NC(Cn1ccnc1)C(=O)c1ccccc1` (stereo not drawn), the MIC50 in series [1] worked out at 0.125 µg/mL; in [2], 2 µg/mL; in series [3] it was 4 µg/mL. Besides, the outcome in series [4], in [17], in [18], in [19], in series [20] and in series [21] was Active. Besides, the outcome in series [22] was Active. Also, the Activity in series [5] was 10.8%; in series [6], 2.8%; in series [7] it was 8.7%; in series [8] it was 12.5%; in series [9], 17.5%; in series [10], 6.2%. In addition, the Activity entry in series [13] was “Non-Toxic”; in [14], “Non-Toxic”; in series [15] it was 112.3 IU/L. Besides, the remaining at 1 h in [11] came out at 96.3%. In addition, the remaining at 2 h in [12] came out at 92.1%. Further, the IC50 (commonly the concentration that inhibits the measured activity by half) in series [16] was found to be 537 nM.
